From ChEMBL document CHEMBL4229389, “Synthesis and biological evaluation of clovamide analogues as potent anti-neuroinflammatory agents in vitro and in vivo” (Eur J Med Chem, 2018)
Calls of active or inactive are those of the source. No cut-off for these calls is given here.

System: BV-2
Experiment: Anti-neuroinflammatory activity in […] assessed as reduction in LPS-induced NO production preincubated for 4 hrs followed by LPS stimulation for 24 hrs by Griess assay
Format: functional, cell-based
Settings: Mus musculus
How it was run: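 BV-2 cells pretreated 4 h over 0.78-100 µM (twofold series), then LPS 500 ng/mL for 24 h. Supernatant mixed 1:1 with Griess reagent, A540, against NaNO2 standard curve. IC50 by curve fitting; mean ± S.E.M. of three experiments.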

Row | IC50 [µM] | SMILES
1 | 3.4 | O=C(/C=C/c1ccc(O)cc1)N[C@@H](Cc1ccc(O)cc1)C(=O)O
2 | 15.3 | O=C(/C=C/c1cccc(O)c1)N[C@@H](Cc1ccccc1)C(=O)O
3 | 4.41 | COc1cc(/C=C/C(=O)N[C@@H](Cc2ccccc2)C(=O)O)ccc1O
4 | 2.67 | COc1cc(/C=C/C(=O)N[C@@H](Cc2ccc(O)cc2)C(=O)O)ccc1O
5 | 26.4 | O=C(/C=C/c1ccccc1)N[C@@H](Cc1ccccc1)C(=O)O
6 | 10.4 | O=C(/C=C/c1ccc(O)cc1)N[C@@H](Cc1ccccc1)C(=O)O

System: BV-2
Experiment: Anti-neuroinflammatory activity in […] assessed as reduction in LPS-induced NO production at 10 uM preincubated for 4 hrs followed by LPS stimulation for 24 hrs by Griess assay relative to control
Format: functional
Settings: not given
How it was run: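 Mouse microglial BV-2 cells in DMEM with 10% FBS. Pretreated at 10 µM for 4 h, then LPS 500 ng/mL for 24 h. Nitrite in supernatant measured with Griess reagent at 540 nm. Means ± S.E.M., n=3.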

Row | SMILES | inhibition
7 | COC(=O)[C@H](Cc1ccc(O)cc1)NC(=O)/C=C/c1ccccc1 | Active
8 | COC(=O)CC[C@H](NC(=O)/C=C/c1cccc(O)c1)C(=O)OC | Active
9 | COC(=O)[C@H](Cc1ccccc1)NC(=O)/C=C/c1ccccc1 | Active
10 | O=C(O)C[C@H](NC(=O)/C=C/c1cccc(O)c1)C(=O)O | Active
11 | COC(=O)[C@H](Cc1ccccc1)NC(=O)/C=C/c1ccc(O)c(OC)c1 | Active
12 | COC(=O)[C@H](Cc1ccccc1)NC(=O)/C=C/c1ccc(O)cc1 | Active
13 | COC(=O)C[C@H](NC(=O)/C=C/c1cccc(O)c1)C(=O)OC | Active
14 | COC(=O)[C@H](Cc1ccc(O)cc1)NC(=O)/C=C/c1ccc(O)c(OC)c1 | Active
15 | COC(=O)[C@H](Cc1ccccc1)NC(=O)/C=C/c1cccc(O)c1 | Active
16 | COC(=O)[C@H](Cc1ccc(O)cc1)NC(=O)/C=C/c1ccc(O)cc1 | Active
17 | COC(=O)C[C@H](NC(=O)/C=C/c1ccc(O)cc1)C(=O)OC | Active
18 | COC(=O)CC[C@H](NC(=O)/C=C/c1ccc(O)c(OC)c1)C(=O)OC | Active
19 | COc1cc(/C=C/C(=O)N[C@@H](CCC(=O)O)C(=O)O)ccc1O | Active
20 | O=C(O)CC[C@H](NC(=O)/C=C/c1cccc(O)c1)C(=O)O | Active
21 | O=C(O)CC[C@H](NC(=O)/C=C/c1ccccc1)C(=O)O | Active
22 | COC(=O)[C@H](Cc1ccc(O)cc1)NC(=O)/C=C/c1cccc(O)c1 | Active
23 | O=C(O)C[C@H](NC(=O)/C=C/c1ccc(O)cc1)C(=O)O | Active
24 | O=C(/C=C/c1ccccc1)N[C@@H](Cc1ccc(O)cc1)C(=O)O | Active
25 | COC(=O)CC[C@H](NC(=O)/C=C/c1ccccc1)C(=O)OC | Active
26 | O=C(/C=C/c1cccc(O)c1)N[C@@H](Cc1ccc(O)cc1)C(=O)O | Active

Same assay, conditions: Mus musculus

Row | SMILES | inhibition at 10 µM [%]
27 | O=C(/C=C/c1ccc(O)cc1)N[C@@H](Cc1ccc(O)cc1)C(=O)O | > 50
28 | O=C(/C=C/c1cccc(O)c1)N[C@@H](Cc1ccccc1)C(=O)O | > 50
29 | COc1cc(/C=C/C(=O)N[C@@H](Cc2ccccc2)C(=O)O)ccc1O | > 50
30 | COc1cc(/C=C/C(=O)N[C@@H](Cc2ccc(O)cc2)C(=O)O)ccc1O | > 50
31 | O=C(/C=C/c1ccccc1)N[C@@H](Cc1ccccc1)C(=O)O | > 50
32 | O=C(/C=C/c1ccc(O)cc1)N[C@@H](Cc1ccccc1)C(=O)O | > 50

System: BV-2
Experiment: Anti-neuroinflammatory activity in […] assessed as reduction in LPS-induced COX-2 expression preincubated for 2 hrs followed by LPS stimulation for 24 hrs by Western blot analysis
Format: functional, cell-based
Settings: not given
How it was run: (§1)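 BV-2 cells at 5 × 10^5/well, pretreated at 1, 10 or 20 µM, then LPS 500 ng/mL. Lysed in RIPA with protease/phosphatase inhibitors. 30 µg protein blotted with primary antibodies 1:1000 and HRP secondary 1:5000, ECL detection. β-actin as loading control. Expressed as fold of control; at least three independent experiments, each in duplicate.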

Row | SMILES | Activity
33 | COc1cc(/C=C/C(=O)N[C@@H](Cc2ccc(O)cc2)C(=O)O)ccc1O | Dose-dependent effect

Target: Nitric oxide synthase, inducible (Mus musculus) (UniProt P29477)
Sequence (P29477 whole entry, looked up): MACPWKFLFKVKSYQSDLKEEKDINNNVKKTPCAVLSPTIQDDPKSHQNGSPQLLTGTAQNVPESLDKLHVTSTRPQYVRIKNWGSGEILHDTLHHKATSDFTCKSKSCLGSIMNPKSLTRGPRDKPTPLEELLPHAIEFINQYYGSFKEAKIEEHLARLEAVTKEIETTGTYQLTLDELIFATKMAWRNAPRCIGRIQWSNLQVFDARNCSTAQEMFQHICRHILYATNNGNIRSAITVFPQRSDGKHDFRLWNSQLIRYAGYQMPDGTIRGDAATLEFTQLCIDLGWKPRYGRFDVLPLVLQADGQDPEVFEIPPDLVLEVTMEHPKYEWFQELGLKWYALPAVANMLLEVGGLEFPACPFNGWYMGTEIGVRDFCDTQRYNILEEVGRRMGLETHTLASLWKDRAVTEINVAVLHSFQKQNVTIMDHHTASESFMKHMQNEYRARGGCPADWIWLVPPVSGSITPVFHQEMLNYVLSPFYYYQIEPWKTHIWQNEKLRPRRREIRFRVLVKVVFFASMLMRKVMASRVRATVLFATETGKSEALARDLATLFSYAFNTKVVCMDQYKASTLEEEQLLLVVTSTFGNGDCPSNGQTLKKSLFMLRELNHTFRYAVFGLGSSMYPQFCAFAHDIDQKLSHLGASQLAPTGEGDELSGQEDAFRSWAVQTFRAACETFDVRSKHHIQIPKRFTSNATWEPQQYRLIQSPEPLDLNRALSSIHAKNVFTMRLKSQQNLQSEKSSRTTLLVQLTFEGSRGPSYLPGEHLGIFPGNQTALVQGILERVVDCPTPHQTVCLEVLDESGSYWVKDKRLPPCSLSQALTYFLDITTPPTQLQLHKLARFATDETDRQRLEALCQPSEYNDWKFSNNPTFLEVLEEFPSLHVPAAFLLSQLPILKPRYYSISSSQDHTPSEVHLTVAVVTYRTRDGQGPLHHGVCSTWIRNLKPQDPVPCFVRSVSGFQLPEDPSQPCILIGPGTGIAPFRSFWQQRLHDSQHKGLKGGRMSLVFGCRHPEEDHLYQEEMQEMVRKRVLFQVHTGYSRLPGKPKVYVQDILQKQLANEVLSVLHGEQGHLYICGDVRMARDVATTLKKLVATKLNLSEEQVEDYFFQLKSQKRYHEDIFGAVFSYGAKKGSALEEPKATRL
Experiment: Inhibition of LPS-induced iNOS in mouse BV2 cells after 4 hrs by DAF-FMDA dye-based fluorescence assay
Settings: not given

Row | IC50 [µM] | SMILES
34 | 2.1 | O=C(/C=C/c1ccc(O)cc1)N[C@@H](Cc1ccc(O)cc1)C(=O)O
35 | 29.2 | O=C(/C=C/c1cccc(O)c1)N[C@@H](Cc1ccccc1)C(=O)O
36 | 2.98 | COc1cc(/C=C/C(=O)N[C@@H](Cc2ccccc2)C(=O)O)ccc1O
37 | 1.01 | COc1cc(/C=C/C(=O)N[C@@H](Cc2ccc(O)cc2)C(=O)O)ccc1O
38 | 18.9 | O=C(/C=C/c1ccccc1)N[C@@H](Cc1ccccc1)C(=O)O
39 | 8.45 | O=C(/C=C/c1ccc(O)cc1)N[C@@H](Cc1ccccc1)C(=O)O

System: BV-2
Experiment: Anti-neuroinflammatory activity in […] assessed as reduction in LPS-induced IL-1beta expression preincubated for 2 hrs followed by LPS stimulation for 24 hrs by Western blot analysis
Format: functional, cell-based
Settings: not given
How it was run: as §1

Row | SMILES | Activity
40 | COc1cc(/C=C/C(=O)N[C@@H](Cc2ccc(O)cc2)C(=O)O)ccc1O | Dose-dependent effect

System: Mus musculus
Experiment: (§2) Anti-neuroinflammatory activity in MPTP-induced C57BL/6 mouse assessed as reduction in astroglial activation by measuring increase in glial fibrillary acidic protein expression in substantia nigra at 10 to 20 mg/kg, po pre-treated daily for 7 days followed by 4 times MPTP addition at 2 hrs intervals and measured after 4 to 72 hrs post MPTP injection by DAB staining based immunohistochemistry method
Format: functional, organism-based
Settings: not given

Row | SMILES | Activity
41 | COc1cc(/C=C/C(=O)N[C@@H](Cc2ccc(O)cc2)C(=O)O)ccc1O | Active

System: BV-2
Experiment: Anti-neuroinflammatory activity in […] assessed as reduction in LPS-induced TNF-alpha expression preincubated for 2 hrs followed by LPS stimulation for 24 hrs by Western blot analysis
Format: functional, cell-based
Settings: not given
How it was run: as §1

Row | SMILES | Activity
42 | COc1cc(/C=C/C(=O)N[C@@H](Cc2ccc(O)cc2)C(=O)O)ccc1O | Dose-dependent effect

System: Mus musculus
Experiment: as §2, with “striatum” for “substantia nigra”
Format: functional, organism-based
Settings: not given

Row | SMILES | Activity
43 | COc1cc(/C=C/C(=O)N[C@@H](Cc2ccc(O)cc2)C(=O)O)ccc1O | Active

Target: Transcription factor p65 (Mus musculus) (UniProt Q04207)
Sequence (Q04207 whole entry, looked up): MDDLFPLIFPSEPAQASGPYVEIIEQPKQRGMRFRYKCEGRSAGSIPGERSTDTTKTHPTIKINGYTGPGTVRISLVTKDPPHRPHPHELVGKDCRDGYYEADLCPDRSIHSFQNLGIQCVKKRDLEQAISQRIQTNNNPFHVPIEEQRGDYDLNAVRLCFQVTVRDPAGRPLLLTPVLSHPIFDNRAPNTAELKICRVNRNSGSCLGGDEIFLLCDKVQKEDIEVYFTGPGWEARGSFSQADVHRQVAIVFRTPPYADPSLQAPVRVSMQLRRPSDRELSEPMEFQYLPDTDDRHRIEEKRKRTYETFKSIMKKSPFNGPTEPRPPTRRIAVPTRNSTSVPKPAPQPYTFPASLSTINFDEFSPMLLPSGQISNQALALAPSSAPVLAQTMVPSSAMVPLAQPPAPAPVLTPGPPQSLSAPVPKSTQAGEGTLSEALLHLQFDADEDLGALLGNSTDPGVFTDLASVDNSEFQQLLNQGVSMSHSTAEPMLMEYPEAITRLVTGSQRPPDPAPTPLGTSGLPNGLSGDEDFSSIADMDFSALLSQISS
Experiment: Inhibition of LPS-induced nuclear translocation of NF-kappaB-p65 in mouse BV2 cells at 1 to 20 uM preincubated for 2 hrs followed by LPS stimulation for 2 hrs by Western blot analysis
Settings: not given

Row | inhibition | SMILES
44 | Active | COc1cc(/C=C/C(=O)N[C@@H](Cc2ccc(O)cc2)C(=O)O)ccc1O

System: Mus musculus
Experiment: as §2, with “as” for “as reduction in astroglial activation by measuring”, “tyrosine hydroxylase positive cells” for “glial fibrillary acidic protein expression”
Format: functional, organism-based
Settings: not given

Row | SMILES | Activity
45 | COc1cc(/C=C/C(=O)N[C@@H](Cc2ccc(O)cc2)C(=O)O)ccc1O | Active

System: Mus musculus
Experiment: Anti-neuroinflammatory activity in MPTP-induced C57BL/6 mouse assessed as alleviation of functional behaviour impairment at 10 mg/kg, po pre-treated daily for 7 days followed by 4 times MPTP addition at 2 hrs intervals and measured after 4 to 72 hrs post MPTP injection by rota rod test
Format: organism-based
Settings: not given
How it was run: (§3)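 Male C57BL/6 mice, 7-8 weeks, 20-22 g, 8 per group. Pretrained 3 days on rota-rod, up to 25 rpm, to stay on 180 s. Dosed i.g. at 10 or 20 mg/kg daily for 7 days in 0.5% methylcellulose with 1% Tween 80, vehicle for controls. Then 4 i.p. MPTP injections (20 mg/kg) at 2-h intervals. Tested at 4, 24, 48 and 72 h; mean of three runs.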

Row | SMILES | Activity
46 | COc1cc(/C=C/C(=O)N[C@@H](Cc2ccc(O)cc2)C(=O)O)ccc1O | Active

System: BV-2
Experiment: Anti-neuroinflammatory activity in […] assessed as reduction in LPS-induced iNOS expression preincubated for 2 hrs followed by LPS stimulation for 24 hrs by Western blot analysis
Format: functional, cell-based
Settings: not given
How it was run: as §1

Row | SMILES | Activity
47 | COc1cc(/C=C/C(=O)N[C@@H](Cc2ccc(O)cc2)C(=O)O)ccc1O | Dose-dependent effect

System: not listed separately
Experiment: Cytotoxicity against […] assessed as reduction in cell viability after 24 hrs by MTT assay
Format: cell-based, BV-2
Settings: BV2 cells
How it was run: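 BV-2 cells at 5 × 10^3/well, grown 12 h, then exposed to 1-100 µM for 24 h. MTT at 0.5 mg/mL final for 4 h at 37 ℃. Formazan dissolved in DMSO and read at 490 nm. CC50 as mean ± S.E.M. of three experiments.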

Row | SMILES | CC50 at 24 h [µM]
48 | O=C(/C=C/c1ccc(O)cc1)N[C@@H](Cc1ccc(O)cc1)C(=O)O | > 100
49 | O=C(/C=C/c1cccc(O)c1)N[C@@H](Cc1ccccc1)C(=O)O | > 100
50 | COc1cc(/C=C/C(=O)N[C@@H](Cc2ccccc2)C(=O)O)ccc1O | > 100
51 | COc1cc(/C=C/C(=O)N[C@@H](Cc2ccc(O)cc2)C(=O)O)ccc1O | > 100
52 | O=C(/C=C/c1ccccc1)N[C@@H](Cc1ccccc1)C(=O)O | > 100
53 | O=C(/C=C/c1ccc(O)cc1)N[C@@H](Cc1ccccc1)C(=O)O | > 100

System: Mus musculus
Experiment: Anti-neuroinflammatory activity in MPTP-induced C57BL/6 mouse assessed as increase in tyrosine hydroxylase positive cells in striatum at 10 to 20 mg/kg, po pre-treated daily for 7 days followed by 4 times MPTP addition at 2 hrs intervals and measured after 4 to 72 hrs post MPTP injection by DAB staining based immunohistochemistry method
Format: functional, organism-based
Settings: not given

Row | SMILES | Activity
54 | COc1cc(/C=C/C(=O)N[C@@H](Cc2ccc(O)cc2)C(=O)O)ccc1O | Active

System: Mus musculus
Experiment: Anti-neuroinflammatory activity in MPTP-induced C57BL/6 mouse assessed as alleviation of functional behaviour impairment at 20 mg/kg, po pre-treated daily for 7 days followed by 4 times MPTP addition at 2 hrs intervals and measured after 4 to 72 hrs post MPTP injection by rota rod test
Format: organism-based
Settings: not given
How it was run: as §3

Row | SMILES | Activity
55 | COc1cc(/C=C/C(=O)N[C@@H](Cc2ccc(O)cc2)C(=O)O)ccc1O | Active
